{
  "source": "ChEMBL document CHEMBL5149984",
  "about": "“Discovery of HN37 as a Potent and Chemically Stable Antiepileptic Drug Candidate” (J Med Chem, 2021)",
  "key": {"[1]": {"test_system": "Mus musculus", "experiment": "Anticonvulsant activity in MES induced Kunming mouse model of seizure at 100 mg/kg, po", "type": "functional", "how_it_was_run": "(§1)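 MES test in male KM mice. Compounds freshly suspended in 0.5% CMC-Na and given by gavage at 20 mL/kg; 160 V stimulus through ear clips. Protection scored as absence of hindlimb tonic extension; time course at 0.25, 0.5, 1 and 2 h, otherwise tested at 1 h. ED50 from dose−response by nonlinear regression; Fisher's exact test versus vehicle.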"}, "[2]": {"target": "Cytochrome P450 1A2 (Homo sapiens, UniProt P05177)", "sequence (P05177 whole entry)": "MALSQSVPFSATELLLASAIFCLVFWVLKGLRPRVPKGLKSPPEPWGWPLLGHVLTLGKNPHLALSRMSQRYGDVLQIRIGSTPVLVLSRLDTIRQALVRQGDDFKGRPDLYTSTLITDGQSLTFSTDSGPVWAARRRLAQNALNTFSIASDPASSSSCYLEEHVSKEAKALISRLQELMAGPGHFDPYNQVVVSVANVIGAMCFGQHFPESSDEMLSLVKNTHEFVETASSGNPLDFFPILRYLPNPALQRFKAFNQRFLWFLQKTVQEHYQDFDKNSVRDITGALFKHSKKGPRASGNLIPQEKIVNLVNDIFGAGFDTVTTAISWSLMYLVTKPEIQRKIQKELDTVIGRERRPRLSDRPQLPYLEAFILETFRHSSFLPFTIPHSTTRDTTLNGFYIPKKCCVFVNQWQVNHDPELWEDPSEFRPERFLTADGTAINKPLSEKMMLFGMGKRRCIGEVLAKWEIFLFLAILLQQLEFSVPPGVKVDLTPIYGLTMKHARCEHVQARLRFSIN", "experiment": "Time dependent inhibition of human liver microsome CYP1A2 preincubated for 0.5 hrs in presence of NADPH followed by substrate addition by LC-MS/MS method", "type": "ADME, microsomes", "how_it_was_run": "(§2)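 Human liver microsomes preincubated 0.5 h with 0.10–50 μM test compound, with or without NADPH, then CYP-specific probe substrate added and incubation continued. Metabolite measured by LC-MS/MS; % activity remaining relative to no-compound control; IC50 fitted by Probit model. For CYP3A4, midazolam 1′-hydroxylation and testosterone 6β-hydroxylation were read separately.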"}, "[3]": {"test_system": "Mus musculus", "experiment": "Anticonvulsant activity in MES induced Kunming mouse model of seizure at 5 mg/kg, po after 1 hr", "type": "functional", "how_it_was_run": "as §1"}, "[4]": {"target": "CYP1A2 (Homo sapiens, UniProt P05177)", "sequence (P05177 whole entry)": "as above", "experiment": "Inhibition of human liver microsome CYP1A2 at 0.10 to 50 uM preincubated with NADPH for 0.5 hrs followed by substrate addition by LC-MS/MS method relative to control", "type": "ADME", "conditions": "liver microsomes, dose 0.1-50 µM"}, "[5]": {"experiment": "Drug concentration in Kunming mouse brain at 5 mg/kg", "type": "ADME, organism-based", "conditions": "in vivo, read-out: Ct", "how_it_was_run": "(§3)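 Male KM mice (18−24 g) fasted 12 h before and 2 h after dosing, given 5 mg/kg orally in 5% DMSO/5% Tween 80/90% normal saline (n = 3 per time point). Aortic blood taken at 0.25–24 h and whole brain collected. Acetonitrile extraction with internal standard, then LC−MS/MS. Bioavailability calculated against the 2 mg/kg i.v. arm.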"}, "[6]": {"experiment": "Half life in Kunming mouse brain at 5 mg/kg, po measured upto 24 hrs by LC-MS/MS method", "type": "ADME, organism-based", "how_it_was_run": "as §3"}, "[7]": {"target": "Potassium voltage-gated channel subfamily KQT member 2 (Rattus norvegicus) (UniProt O88943)", "sequence (O88943 whole entry)": "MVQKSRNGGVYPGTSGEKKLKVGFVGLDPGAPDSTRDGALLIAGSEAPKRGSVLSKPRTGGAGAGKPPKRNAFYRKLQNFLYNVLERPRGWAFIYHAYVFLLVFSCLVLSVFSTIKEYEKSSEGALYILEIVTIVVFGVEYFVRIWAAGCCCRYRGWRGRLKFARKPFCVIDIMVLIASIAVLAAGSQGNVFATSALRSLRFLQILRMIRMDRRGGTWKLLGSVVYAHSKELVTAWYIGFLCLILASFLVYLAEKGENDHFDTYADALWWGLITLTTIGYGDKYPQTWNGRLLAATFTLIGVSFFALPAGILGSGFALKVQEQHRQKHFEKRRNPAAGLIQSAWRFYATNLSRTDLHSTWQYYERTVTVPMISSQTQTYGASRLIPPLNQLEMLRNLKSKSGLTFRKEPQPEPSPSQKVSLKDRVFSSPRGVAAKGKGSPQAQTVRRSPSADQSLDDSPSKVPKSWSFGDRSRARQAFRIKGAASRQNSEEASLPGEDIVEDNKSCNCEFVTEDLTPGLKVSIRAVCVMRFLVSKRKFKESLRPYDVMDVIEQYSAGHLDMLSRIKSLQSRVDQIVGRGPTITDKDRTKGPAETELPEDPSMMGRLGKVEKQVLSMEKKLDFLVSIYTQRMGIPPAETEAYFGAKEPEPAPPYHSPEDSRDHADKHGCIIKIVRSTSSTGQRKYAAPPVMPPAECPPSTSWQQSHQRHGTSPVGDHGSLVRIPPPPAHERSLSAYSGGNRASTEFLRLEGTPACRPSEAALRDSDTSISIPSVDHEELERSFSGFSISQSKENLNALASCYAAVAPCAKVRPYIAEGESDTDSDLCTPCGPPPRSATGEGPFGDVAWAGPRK", "experiment": "Potency index, ratio of retigabine EC50 to test compound EC50 for agonist activity at rat KCNQ2 channel expressed in CHO cells by patch clamp method", "type": "cell-based"}, "[8]": {"experiment": "AUC(0 to t) in Sprague-Dawley rat at 2 mg/kg, po measured upto 24 hrs by LC-MS/MS method", "type": "ADME, organism-based", "design": "dose 2 mg/kg, time < 24 hrs, route po", "conditions": "in vivo", "how_it_was_run": "(§4)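 Male SD rats (180−220 g) dosed orally at 2, 6 or 20 mg/kg in escalating fashion, handled as in the mouse study: 12 h fast, acetonitrile extraction of plasma, LC−MS/MS quantification. AUC0−t by trapezoidal method to the last measurable concentration.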"}, "[9]": {"experiment": "AUC(0 to t) in Sprague-Dawley rat brain at 6 mg/kg, po measured upto 24 hrs by LC-MS/MS method", "type": "ADME, organism-based", "design": "dose 6 mg/kg, time < 24 hrs, route po", "how_it_was_run": "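Separate experiment in male SD rats given 6 mg/kg orally; blood and brain concentrations measured concurrently. Samples extracted with acetonitrile (brain homogenized in 10 volumes acetonitrile and sonicated) and analysed by LC−MS/MS; AUC0−t by trapezoidal method.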"}, "[10]": {"experiment": "AUC(0 to t) in Sprague-Dawley rat at 6 mg/kg, po measured upto 24 hrs by LC-MS/MS method", "type": "ADME, organism-based", "design": "dose 6 mg/kg, time < 24 hrs, route po", "conditions": "in vivo", "how_it_was_run": "as §4"}, "[11]": {"species_on_record": "Rattus norvegicus", "experiment": "Potency index, ratio of Topiramate ED50 to test compound ED50 for anticonvulsant activity in MES induced rat model of seizure after 1 hr", "type": "functional"}, "[12]": {"experiment": "Cmax in Sprague-Dawley rat at 6 mg/kg, po measured upto 24 hrs by LC-MS/MS method", "type": "ADME, organism-based", "design": "time < 24 hrs, dose 6 mg/kg, route po", "conditions": "in vivo", "how_it_was_run": "(§5)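 Male SD rats (180−220 g) given single oral doses of 2, 6 and 20 mg/kg; handled as in the mouse PK study (fasted 12 h before and 2 h after dosing, 5% DMSO/5% Tween 80/90% saline formulation). In a separate 6 mg/kg p.o. set, blood and brain were sampled together. Plasma and brain levels by LC−MS/MS.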"}, "[13]": {"experiment": "Drug concentration in Kunming mouse plasma at 5 mg/kg", "type": "ADME, organism-based", "conditions": "in vivo", "how_it_was_run": "as §3"}, "[14]": {"experiment": "Ratio of drug concentration in brain to plasma of MES induced Kunming mouse model of seizure"}, "[15]": {"test_system": "Mus musculus", "experiment": "Anticonvulsant activity in MES induced Kunming mouse model of seizure at 2.5 mg/kg, po after 0.25 to 2 hr", "type": "functional", "conditions": "time 0.25-2 hrs", "how_it_was_run": "as §1"}, "[16]": {"experiment": "Cmax in Sprague-Dawley rat blood at 6 mg/kg, po measured upto 24 hrs by LC-MS/MS method", "type": "ADME, organism-based", "design": "time < 24 hrs, dose 6 mg/kg, route po", "how_it_was_run": "as §5"}, "[17]": {"target": "CYP2D6 (Homo sapiens, UniProt P10635)", "sequence (P10635 whole entry)": "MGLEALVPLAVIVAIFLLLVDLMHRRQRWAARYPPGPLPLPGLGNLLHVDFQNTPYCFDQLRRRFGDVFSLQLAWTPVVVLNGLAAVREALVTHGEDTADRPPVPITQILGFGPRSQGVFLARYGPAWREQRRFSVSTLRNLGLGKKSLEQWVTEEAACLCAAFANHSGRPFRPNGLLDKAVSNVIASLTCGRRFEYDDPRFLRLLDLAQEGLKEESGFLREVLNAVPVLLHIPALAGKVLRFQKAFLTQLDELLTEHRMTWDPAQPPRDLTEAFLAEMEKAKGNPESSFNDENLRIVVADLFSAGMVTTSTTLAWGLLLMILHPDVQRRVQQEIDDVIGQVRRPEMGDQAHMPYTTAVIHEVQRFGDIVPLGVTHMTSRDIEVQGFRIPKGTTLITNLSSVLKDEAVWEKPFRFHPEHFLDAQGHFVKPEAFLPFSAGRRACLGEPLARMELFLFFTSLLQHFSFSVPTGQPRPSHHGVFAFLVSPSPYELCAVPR", "experiment": "Ratio of IC50 for human liver microsome CYP2D6 in absence of NADPH to IC50 for human liver microsome CYP2D6 in presence of NADPH", "conditions": "liver microsomes, read-out: Ratio IC50"}, "[18]": {"target": "Cytochrome P450 2C9 (Homo sapiens, UniProt P11712)", "sequence (P11712 whole entry)": "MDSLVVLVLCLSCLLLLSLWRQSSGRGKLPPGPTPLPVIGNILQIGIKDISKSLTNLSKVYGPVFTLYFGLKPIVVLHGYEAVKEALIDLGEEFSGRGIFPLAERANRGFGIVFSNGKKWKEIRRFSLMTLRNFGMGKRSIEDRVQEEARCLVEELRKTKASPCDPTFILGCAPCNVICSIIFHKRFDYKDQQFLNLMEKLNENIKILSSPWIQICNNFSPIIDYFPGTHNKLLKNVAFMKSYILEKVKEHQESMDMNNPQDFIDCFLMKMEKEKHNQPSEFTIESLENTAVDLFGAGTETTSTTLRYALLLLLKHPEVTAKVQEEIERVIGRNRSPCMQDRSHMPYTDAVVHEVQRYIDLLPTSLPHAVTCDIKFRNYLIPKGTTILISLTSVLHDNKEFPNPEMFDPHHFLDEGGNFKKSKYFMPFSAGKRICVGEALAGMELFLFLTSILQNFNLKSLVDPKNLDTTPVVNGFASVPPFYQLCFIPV", "experiment": "Time dependent inhibition of human liver microsome CYP2C9 preincubated for 0.5 hrs in presence or absence of NADPH followed by substrate addition by LC-MS/MS method", "type": "ADME, microsomes", "how_it_was_run": "as §2"}, "[19]": {"experiment": "Metabolic stability in dog liver microsomes assessed as intrinsic clearance", "type": "ADME, Canis lupus familiaris, Microsome", "conditions": "read-out: CLH"}, "[20]": {"experiment": "Cmax in Sprague-Dawley rat at 20 mg/kg, po measured upto 24 hrs by LC-MS/MS method", "type": "ADME, organism-based", "design": "time < 24 hrs, dose 20 mg/kg, route po", "conditions": "in vivo", "how_it_was_run": "as §4"}, "[21]": {"target": "Potassium voltage-gated channel subfamily KQT member 2/member 3 (Rattus norvegicus) (UniProt O88943+O88944)", "experiment": "Agonist activity at rat KCNQ2/3 channel expressed in CHO cells assessed as amplitude change of outward current at 0.1 uM by patch clamp method", "type": "cell-based", "conditions": "filed as agonist", "how_it_was_run": "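Whole-cell patch clamp at room temperature on CHO cells (DMEM/F12, 10% FBS) transiently co-transfected with EGFP and hKCNQ1, rKCNQ2, rKCNQ3 A278T, hKCNQ4 or hKCNQ5; KCNQ2/3 at 1:1 cDNA ratio. Pipette solution 145 mM KCl, 5 mM MgATP, pH 7.3; bath 140 mM NaCl, 5 mM KCl, pH 7.4, under perfusion. V1/2 from Boltzmann fits; I/I0 is current amplitude with versus without compound; n = 4−6.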"}, "[22]": {"experiment": "Metabolic stability in human liver microsomes assessed as intrinsic clearance", "type": "ADME, Microsome", "conditions": "read-out: CLH"}},
  "data": [
    {"smiles": "CCOC(=O)Nc1ccc(NCc2ccc(F)cc2)cc1N", "note": "[EZOGABINE]", "values": [
      {"measurement": "Activity", "setting": "[1]", "value": 87.5, "unit": "%"}
    ]},
    {"smiles": "C#CCN(Cc1ccc(F)cc1)c1cc(C)c(NC(=O)OC)c(C)c1", "values": [
      {"measurement": "IC50", "setting": "[2]", "value": 2530, "unit": "nM"},
      {"measurement": "Activity", "setting": "[3]", "value": 100, "unit": "%"},
      {"measurement": "inhibition at 0.5 h, up to 50 µM", "setting": "[4]", "value": "< 25", "unit": "%"},
      {"measurement": "concentration", "setting": "[5]", "value": 120, "unit": "nM"},
      {"measurement": "half-life", "setting": "[6]", "value": 1.95, "unit": "h"},
      {"measurement": "Ratio EC50", "setting": "[7]", "value": 55},
      {"measurement": "AUC(0-t) at 24 h", "setting": "[8]", "value": 247, "unit": "ng·h/mL"},
      {"measurement": "AUC(0-t) at 24 h", "setting": "[9]", "value": 1520, "unit": "ng·h/mL"},
      {"measurement": "AUC(0-t) at 24 h", "setting": "[10]", "value": 1130, "unit": "ng·h/mL"},
      {"measurement": "Ratio ED50", "setting": "[11]", "value": 18.7},
      {"measurement": "Cmax", "setting": "[12]", "value": 264, "unit": "ng/mL"},
      {"measurement": "concentration", "setting": "[13]", "value": 110, "unit": "nM"},
      {"measurement": "Kp", "setting": "[14]", "value": 1.4},
      {"measurement": "Activity", "setting": "[15]", "value": 40, "unit": "%"},
      {"measurement": "Cmax", "setting": "[16]", "value": 162, "unit": "ng/mL"},
      {"measurement": "IC50 shift", "setting": "[17]", "value": "< 1.5"},
      {"measurement": "IC50", "setting": "[18]", "value": "> 50000", "unit": "nM"},
      {"measurement": "CLint scaled", "setting": "[19]", "value": 97.2, "unit": "mL/min/kg"},
      {"measurement": "Cmax", "setting": "[20]", "value": 323, "unit": "ng/mL"},
      {"measurement": "Activity", "setting": "[21]", "value": 2.77},
      {"measurement": "CLint scaled", "setting": "[22]", "value": 62.7, "unit": "mL/min/kg"}
    ]}
  ]
}
